29 compounds from ChEMBL document CHEMBL4364337, “The discovery and optimization of a series of 2-aminobenzoxazole derivatives as ChemR23 inhibitors” (Bioorg Med Chem, 2019) can be followed below.

The term IC50 denotes the concentration at which inhibition is half-maximal. As usually defined, the EC50 is the concentration needed to bring the measured effect to its halfway point.

Calls of active or inactive are those of the source. The calls are words filed in the database; no cut-off is given here.

The target of assay [1] is T1, Chemerin-like receptor 1 (Mus musculus, UniProt P97468).
T1 sequence (P97468 whole entry): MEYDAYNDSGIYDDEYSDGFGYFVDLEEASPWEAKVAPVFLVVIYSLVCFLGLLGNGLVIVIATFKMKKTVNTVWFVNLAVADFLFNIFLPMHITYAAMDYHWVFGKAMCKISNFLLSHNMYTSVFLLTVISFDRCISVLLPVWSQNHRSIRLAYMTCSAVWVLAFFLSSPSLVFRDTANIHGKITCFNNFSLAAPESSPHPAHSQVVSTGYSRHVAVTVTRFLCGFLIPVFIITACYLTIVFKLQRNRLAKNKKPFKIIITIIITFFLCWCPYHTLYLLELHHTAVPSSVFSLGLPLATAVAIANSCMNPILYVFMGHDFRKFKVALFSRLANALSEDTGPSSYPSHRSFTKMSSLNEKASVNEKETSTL
The experiment in a line: Inhibition of chemR23 expressed in mouse BA/F3 cells assessed as reduction in chemerin-induced intracellular calcium ion concentration preincubated for 45 mins followed by chemerin addition. The format is functional, cell-based. The gist of the method:
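Ba/F3 cells stably expressing mouse ChemR23, 1 × 10⁴/well, loaded with Calcium-3 in RPMI1640, 10 mM HEPES, amaranth 0.75 mg/mL final. Compounds at final 0–10 µM for 45 min at 37 °C, then mouse chemerin (final 2 ng/mL, 1% BSA buffer); intracellular Ca²⁺ read by kinetic fluorescence.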
Background: Calcium assays in cells follow changes in intracellular calcium, usually with a dye or a luminescent sensor.

The target in assay [2] is T2, Chemerin-like receptor 1 (Homo sapiens) (UniProt Q99788).
T2 sequence (whole entry): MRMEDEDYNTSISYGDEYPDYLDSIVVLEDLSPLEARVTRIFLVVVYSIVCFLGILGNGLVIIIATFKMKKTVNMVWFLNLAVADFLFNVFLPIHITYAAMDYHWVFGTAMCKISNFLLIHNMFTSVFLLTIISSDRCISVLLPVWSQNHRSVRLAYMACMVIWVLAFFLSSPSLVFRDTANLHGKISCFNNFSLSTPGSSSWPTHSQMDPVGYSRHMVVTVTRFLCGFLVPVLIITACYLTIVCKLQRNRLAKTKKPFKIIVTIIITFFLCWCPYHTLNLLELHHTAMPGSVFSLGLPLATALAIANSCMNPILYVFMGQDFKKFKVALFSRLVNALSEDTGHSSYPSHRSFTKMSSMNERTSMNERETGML
Put plainly: Induction of chemR23 internalization in human CAL1 cells at 3 uM incubated for 30 mins at 37 degC by flow cytometric analysis. The class given is cell-based. The gist of the method:
(§1)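 CAL-1 cells in RPMI1640 with 10 mM HEPES, 4.5 × 10⁵ cells per tube, exposed to compounds at 37 °C or 4 °C for 30 min; chemerin 50 ng/mL as reference ligand. Washed with PBS containing 2% FBS, stained with anti-ChemR23 antibody; surface ChemR23 measured by flow cytometry, single determination (N = 1).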
(In flow cytometry, cells or beads pass a laser one at a time.)

The target in assay [3] is T3, Chemerin-like receptor 1 (Homo sapiens, UniProt Q99788).
T3 sequence (Q99788 whole entry): T2 sequence (whole entry)
Put plainly: Agonist activity at chemR23 expressed in human CAL1 cells assessed as increase in intracellular calcium ion concentration. The class given is functional, cell-based.

Assay [4] has as its target C-X-C chemokine receptor type 4 (Homo sapiens, UniProt P61073). The experiment in a line: Inhibition of CXCR4 expressed in human CAL1 cells assessed as reduction in SDF1alpha-induced intracellular calcium ion concentration preincubated for 45 mins followed by SDF1alpha addition. The class given is functional, cell-based. The gist of the method: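 CAL-1 cells (1 × 10⁴/well) loaded with Calcium-3 in RPMI1640, 10 mM HEPES, amaranth 0.75 mg/mL final. Compounds at final 0–10 µM for 45 min at 37 °C, then human SDF-1α (final 5 × 10^-3 µM, in buffer with 1% BSA); intracellular Ca²⁺ read by kinetic fluorescence.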

For assay [5], the target named is T2, Chemerin-like receptor 1 (Homo sapiens). The experiment in a line: Induction of chemR23 internalization in human CAL1 cells at 3 uM incubated for 30 mins at 4 degC by flow cytometric analysis. The format is cell-based. In a few lines: as §1
For assay [6], the target named is T3, Chemerin-like receptor 1. The experiment in a line: Inhibition of chemR23 in human CAL1 cells assessed as reduction in chemerin-induced intracellular calcium ion concentration preincubated for 45 mins followed by chemerin addition. The format is functional, cell-based. The gist of the method: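 CAL-1 cells, native human ChemR23, 1 × 10⁴/well in RPMI 1640 with 10 mM HEPES, Calcium-3 dye, amaranth 0.75 mg/mL final. Compounds at final 0–10 µM for 45 min at 37 °C, then human chemerin (final 50 ng/mL, 1% BSA buffer); intracellular Ca²⁺ read by kinetic fluorescence; mean of four measurements.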

Assay [7] addresses T2, Chemerin-like receptor 1 (Homo sapiens). The experiment in a line: Induction of chemR23 internalization in human CAL1 cells at 10 uM incubated for 30 mins at 37 degC by flow cytometric analysis. The format is cell-based. In a few lines:
as §1

For assay [8] the target is unchanged. Put plainly: Induction of chemR23 internalization in human CAL1 cells at 10 uM incubated for 30 mins at 4 degC by flow cytometric analysis. The class given is cell-based. The gist of the method: as §1

Sequence of C-X-C chemokine receptor type 4 (P61073 whole entry): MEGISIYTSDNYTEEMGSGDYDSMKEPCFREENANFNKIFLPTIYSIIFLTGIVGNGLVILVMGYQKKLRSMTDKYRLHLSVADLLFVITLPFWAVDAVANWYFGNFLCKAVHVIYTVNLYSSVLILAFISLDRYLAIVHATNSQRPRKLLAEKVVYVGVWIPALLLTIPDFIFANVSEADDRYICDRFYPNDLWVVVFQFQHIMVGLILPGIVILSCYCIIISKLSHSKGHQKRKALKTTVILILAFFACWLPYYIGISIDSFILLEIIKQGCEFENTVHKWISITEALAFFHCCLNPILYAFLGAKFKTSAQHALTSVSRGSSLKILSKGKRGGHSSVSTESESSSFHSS

`CCCCN(c1nc2ccccc2o1)[C@H](C)c1ccc(-c2ccccc2-c2nnn[nH]2)cc1`: the IC50 on Chemerin-like receptor 1 [1] is 0.15 µM; in assay [4], 8.7 µM; on Chemerin-like receptor 1 [6], 0.11 µM. Further, the outcome in assay [2] was Active. For the same compound, at Chemerin-like receptor 1 [3], the EC50 is 1.2 µM. Also, the result in assay [5] was inactive.
In the case of `CCCCN(c1nc2ccccc2o1)[C@@H](C)c1ccc(-c2ccccc2-c2nnn[nH]2)cc1`, in assay [2], the result was Active. For the same compound, the EC50 at Chemerin-like receptor 1 [3] was greater than 10 µM. Moreover, the IC50 in assay [4] came out at 9.9 µM; at Chemerin-like receptor 1 [6], 7.6 µM. Moreover, the outcome in assay [5] was inactive.
For the compound `c1ccc(CN(Cc2ccc(-c3ccccc3-c3nnn[nH]3)cc2)c2nc3ccccc3o2)cc1`, the 50% effective concentration (EC50) on Chemerin-like receptor 1 [3] is greater than 10 µM. Further, the figures for the IC50 (in assay [4]; on Chemerin-like receptor 1 [6]) were 9.6 µM and greater than 10 µM, respectively.
On to `CCCCN(c1nc2ccccc2o1)C(C)(C)c1ccc(-c2ccccc2-c2nnn[nH]2)cc1`, for which the EC50 on Chemerin-like receptor 1 [3] is greater than 10 µM. In addition, the IC50 in assay [4] is greater than 10 µM; on Chemerin-like receptor 1 [6], 8.4 µM.
As for `CCCCN(c1nc2cc(CC(=O)NC)ccc2o1)[C@H](C)c1ccc(-c2ccccc2-c2nnn[nH]2)cc1`, the IC50 at Chemerin-like receptor 1 [1] is greater than 10 µM; in assay [4], greater than 10 µM; on Chemerin-like receptor 1 [6] it was 0.12 µM. The EC50 at Chemerin-like receptor 1 [3] came out at 2.3 µM.
As to `CCCCN(Cc1ccc(-c2ccccc2-c2nnn[nH]2)cc1)c1nc2cc(Cl)cc(C)c2o1`, on Chemerin-like receptor 1 [3], the EC50 was greater than 10 µM. In addition, the values for the IC50 (in assay [4]; on Chemerin-like receptor 1 [6]) were 3.9 µM and 2.5 µM, respectively.
Taken in the same sequence, the figures for `c1ccc(-c2nnn[nH]2)c(-c2ccc(CN(Cc3ccncc3)c3nc4ccccc4o3)cc2)c1` were greater than 10 µM, greater than 10 µM and greater than 10 µM.
For `CCCCCN(Cc1ccc(-c2ccccc2-c2nnn[nH]2)cc1)c1nc2ccccc2o1` the same measures were 6.6 µM, 5.6 µM and 3.3 µM.
Regarding `CCCCN(c1nc2cc(NC(=O)NC)ccc2o1)[C@H](C)c1ccc(-c2ccccc2-c2nnn[nH]2)cc1`, the IC50 at Chemerin-like receptor 1 [1] was 0.94 µM; in assay [4], greater than 10 µM; on Chemerin-like receptor 1 [6] it was 0.034 µM.
As to `CCCCN(c1nc2cc(C(=O)NC)ccc2o1)[C@H](C)c1ccc(-c2ccccc2-c2nnn[nH]2)cc1`, the figures for the IC50 (at Chemerin-like receptor 1 [1]; in assay [4]; on Chemerin-like receptor 1 [6]) were 0.15 µM, greater than 10 µM and 0.038 µM, respectively. For the same compound, the EC50 on Chemerin-like receptor 1 [3] came to 0.28 µM.
In the case of `CCCCN(Cc1ccc(-c2ccccc2-c2nnn[nH]2)cc1)c1nc2ccccc2o1`, the result in assay [7] was Active. For the same compound, the EC50 on Chemerin-like receptor 1 [3] is 5.2 µM. Further, the result in assay [8] was inactive. Also, the IC50 is 9.7 µM in assay [4] and 3.3 µM at Chemerin-like receptor 1 [6].
As to `CCCCN(Cc1ccc(-c2ccccc2-c2nnn[nH]2)cc1)c1nc2cc(CC(=O)NC)ccc2o1`, the EC50 on Chemerin-like receptor 1 [3] is 3.9 µM. Further, the IC50 is greater than 10 µM in assay [4] and 1 µM on Chemerin-like receptor 1 [6].
Taken in the same sequence, the figures for `CCCCN(Cc1ccc(-c2ccccc2-c2nnn[nH]2)cc1)c1nc2cc(CC(=O)OC)ccc2o1` were greater than 10 µM, greater than 10 µM and 2.4 µM.
Taken in the same sequence, the figures for `CCCCN(Cc1ccc(-c2ccccc2-c2nnn[nH]2)cc1)c1nc2cc(Cl)cc(Cl)c2o1` were greater than 10 µM, 2.9 µM and 1.2 µM.
For the compound `CCCCN(c1nc2cc(NC(C)=O)ccc2o1)[C@H](C)c1ccc(-c2ccccc2-c2nnn[nH]2)cc1`, the IC50 is 2.1 µM on Chemerin-like receptor 1 [1], greater than 10 µM in assay [4] and 0.44 µM on Chemerin-like receptor 1 [6]. In addition, at Chemerin-like receptor 1 [3], the EC50 is 1.5 µM.
On to `c1cncc(CN(Cc2ccc(-c3ccccc3-c3nnn[nH]3)cc2)c2nc3ccccc3o2)c1`, for which the EC50 at Chemerin-like receptor 1 [3] was greater than 10 µM. Moreover, the IC50 (in assay [4]; at Chemerin-like receptor 1 [6]) was greater than 10 µM each time.
Consider `CCCCN(Cc1ccc(-c2ccccc2-c2nnn[nH]2)cc1)c1nc2cc(C)ccc2o1`, for which the EC50 on Chemerin-like receptor 1 [3] came to 3.9 µM. For the same compound, the IC50 in assay [4] amounted to 8.6 µM; on Chemerin-like receptor 1 [6], 2.5 µM.
Take `CCCCN(c1nc2cc(N(C)C(N)=O)ccc2o1)[C@H](C)c1ccc(-c2ccccc2-c2nnn[nH]2)cc1`: the IC50 on Chemerin-like receptor 1 [1] was greater than 10 µM; on Chemerin-like receptor 1 [6], greater than 30 µM.
Consider `CCCCN(c1nc2ccccc2o1)C(C)c1ccc(-c2ccccc2-c2nnn[nH]2)cc1` (racemic), for which, at Chemerin-like receptor 1 [3], the EC50 stood at 2.7 µM. Also, the IC50 in assay [4] amounted to 8.8 µM; at Chemerin-like receptor 1 [6], 0.25 µM.
Consider `CCCCN(c1nc2cc(NC(N)=O)ccc2o1)[C@H](C)c1ccc(-c2ccccc2-c2nnn[nH]2)cc1`, for which the IC50 at Chemerin-like receptor 1 [1] is 0.43 µM; in assay [4], greater than 10 µM; at Chemerin-like receptor 1 [6] it was 0.037 µM.
`CCCCN(c1nc2ccccc2o1)C(c1ccc(-c2ccccc2-c2nnn[nH]2)cc1)C1CC1` (configuration not stated): on Chemerin-like receptor 1 [3], the EC50 is greater than 3 µM. For the same compound, the IC50 (in assay [4]; on Chemerin-like receptor 1 [6]) was greater than 3 µM each time.
With `COCCN(Cc1ccc(-c2ccccc2-c2nnn[nH]2)cc1)c1nc2ccccc2o1`, at Chemerin-like receptor 1 [3], the EC50 was greater than 10 µM. Moreover, the figures for the IC50 (in assay [4]; on Chemerin-like receptor 1 [6]) were greater than 10 µM and 3.4 µM, respectively.
As for `CCCCN(Cc1ccc(-c2ccccc2-c2nnn[nH]2)cc1)c1nc2cc(Cl)c(C)cc2o1`, the EC50 on Chemerin-like receptor 1 [3] is greater than 10 µM. Further, the IC50 was 5.5 µM in assay [4] and 3.3 µM at Chemerin-like receptor 1 [6].
For `CCCCN(c1nc2cc(NC(=O)N(C)C)ccc2o1)[C@H](C)c1ccc(-c2ccccc2-c2nnn[nH]2)cc1`, the IC50 on Chemerin-like receptor 1 [1] was 0.51 µM; in assay [4], greater than 10 µM; on Chemerin-like receptor 1 [6], 0.032 µM.
On to `c1ccc(CN(Cc2ccc(-c3ccccc3-c3nnn[nH]3)cc2)c2nc3ccccc3o2)nc1`, for which, on Chemerin-like receptor 1 [3], the EC50 is greater than 10 µM. In addition, the 50% inhibitory concentration (IC50) in assay [4] was greater than 10 µM; at Chemerin-like receptor 1 [6], 2.8 µM.
As to `CCCCN(Cc1ccc(-c2ccccc2-c2nnn[nH]2)cc1)c1nc2cc(C(=O)OC)ccc2o1`, the EC50 at Chemerin-like receptor 1 [3] was greater than 10 µM. Further, the IC50 is greater than 10 µM in assay [4] and 4.3 µM on Chemerin-like receptor 1 [6].
Turning to `CCCCN(c1nc2cc(CNC(=O)NC)ccc2o1)[C@H](C)c1ccc(-c2ccccc2-c2nnn[nH]2)cc1`, the values for the IC50 (at Chemerin-like receptor 1 [1]; in assay [4]; at Chemerin-like receptor 1 [6]) were 13 µM, greater than 10 µM and 0.048 µM, respectively. For the same compound, on Chemerin-like receptor 1 [3], the EC50 was found to be 1.3 µM.
`CCCCN(c1nc2ccccc2o1)C(CC)c1ccc(-c2ccccc2-c2nnn[nH]2)cc1` (configuration not stated): the EC50 on Chemerin-like receptor 1 [3] was determined as 4.5 µM. Further, the results for the IC50 (in assay [4]; on Chemerin-like receptor 1 [6]) were 8.8 µM and 0.94 µM, respectively.
For `c1ccc(-c2nnn[nH]2)c(-c2ccc(CN(CC3CCCC3)c3nc4ccccc4o3)cc2)c1` the same measures were 8.3 µM, 3.5 µM and 2.2 µM.
